Most compounds without a hit are left out; they make up all but 2.6% or so of the library.
Platelet DG rel = modulates dense granule release in human platelets; inhibition, %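 (compounds screened at 7.5 µM in platelet-rich plasma)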; human platelet-rich plasma, SFLLRN dense granule ATP release, luminescence; actives 0.22% (n = 300,000); AID 1663;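 active = mean replicate score, as percent of positive control, at or above 50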
SENP6 block = blocks the human protease SENP6 | Q9GZR1 | Recombinant SENP6 catalytic domain, aminoluciferin luminescence | inhibition, % at 10 µM | actives 1.8% (n = 330,000) | AID 2599;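 active = inhibition above about 50% at the single tested dose, limit read from the data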;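 note: plate controls were DMSO wells with enzyme for no effect and DMSO wells lacking enzyme for full effect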
SENP8 block-1 = SENP8 protease inhibition; actives 1.2% (n = 330,000); purified SENP8, Z-RLRGG-aminoluciferin cleavage, luminescence; Q96LD8; inhibition, % at 10 µM; in the data active = inhibition above about 50%
SENP7 block = blocks the human protease SENP7; Q9BQF6; recombinant SENP7, Z-RLRGG-aminoluciferin luminescence, 40 min; inhibition, % at 5 µM; actives 1.5% (n = 330,000); AID 434973;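 active = inhibition above about 50% at the single test dose, limit read from the data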;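 note: plate controls were DMSO with enzyme for no effect and no enzyme buffer wells for full effect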
SENP8 block-2 = SENP8 (human) protease inhibition | Q96LD8 | recombinant SENP8, Nedd8 substrate fluorescence | inhibition, % at 20 µM | actives 0.64% (n = 360,000) | AID 602440; in the data active = inhibition mostly above about 40%, no sharp cut-off; inactive = mostly below about 27%
SENP1 FRET inh = SENP1 (human) catalytic domain inhibition; AID 624204; actives 0.21% (n = 360,000); recombinant SENP1 catalytic domain, CyPet-SUMO1-YPet FRET cleavage; inhibition, % at 10 µM; Q9P0U3;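 active = inhibition at least 30% at 10 µM, raw YFP signal under a set limit, fluorescence ratio 0.5 to 1.5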;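 note: 0% = enzyme with DMSO and 100% = no enzyme wells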
Target sequence (Q9P0U3 419-644 limits assumed): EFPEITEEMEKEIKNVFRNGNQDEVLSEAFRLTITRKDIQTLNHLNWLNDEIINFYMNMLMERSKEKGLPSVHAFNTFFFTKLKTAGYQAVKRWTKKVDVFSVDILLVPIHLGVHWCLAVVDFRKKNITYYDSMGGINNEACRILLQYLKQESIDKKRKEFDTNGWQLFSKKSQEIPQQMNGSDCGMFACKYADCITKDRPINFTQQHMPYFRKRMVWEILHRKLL
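Material: hSENP1 catalytic domain, recombinant; medium: Tris pH 8 with BME, BSA, NP40 and catalase; compound: single concentration of 10 µM compound, 0.5% DMSO final; technique: FRET read of cyan and yellow fluorescence; timing: 50 min enzyme reaction, room temperature, light-protected; reagent: SFCypet-SUMO1-SFYpet substrate at 25 nM; control set: no-enzyme low, enzyme-DMSO high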
SENP8 confirm = human SENP8 inhibition, confirmed; Recombinant SENP8, Z-RLRGG-aminoluciferin luminescence, 60 min; inhibition, % at 12.5 µM; shares compounds with SENP7 block; actives 40% (n = 6,200);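 active = mean inhibition across replicates above about 50%, limit read from the data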
SENP6 conf = confirmation of human SENP6 protease inhibitors; recombinant SENP6, Z-RLRGG-aminoluciferin luminescence; actives 58% (n = 6,200); shares compounds with SENP7 block; inhibition, % at 12.5 µM
SENP7 conf = human SENP7 inhibition, confirmed | AID 488917 | actives 69% (n = 6,200) | inhibition, % at 12.5 µM | shares compounds with SENP7 block | recombinant SENP7, Z-RLRGG-aminoluciferin luminescence, 40 min
Casp3 select = inhibits human caspase-3 in SENP selectivity test. AID 488918. inhibition, % at 12.5 µM. shares compounds with SENP7 block. actives 60% (n = 6,200). purified caspase-3, Z-DEVD-aminoluciferin luminescence, 60 min;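 active = mean inhibition above about 50%, limit read from the data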;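 note: plate controls were enzyme with DMSO for no effect and wells without caspase-3 for full effect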
Target sequence (P42574 28-227 limits assumed): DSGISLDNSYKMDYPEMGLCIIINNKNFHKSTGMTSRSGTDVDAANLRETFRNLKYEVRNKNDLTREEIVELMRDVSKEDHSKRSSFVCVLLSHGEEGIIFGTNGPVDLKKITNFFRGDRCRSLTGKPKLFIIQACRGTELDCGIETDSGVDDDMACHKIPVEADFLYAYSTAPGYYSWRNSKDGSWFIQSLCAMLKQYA
Luc interf = counter-screen for SENP inhibitors: luminescence interference. Pre-incubated SENP8/Z-RLRGG-aminoluciferin, luciferase luminescence interference. AID 488919. shares compounds with SENP7 block. inhibition, % at 12.5 µM. actives 39% (n = 6,200);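 active = mean inhibition above about 50% when retested at one dose, limit read from the data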;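 note: plate controls were DMSO wells with completed reaction for no effect and substrate without enzyme for full effect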
Starred values were filed as active, the others as inactive; x = no result shown.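 Rule for the calls, unless noted: active = mean inhibition above about 50% in the one-dose retest (limit read from the data); inactive = the rest.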

SMILES | Platelet DG rel | SENP6 block | SENP8 block-1 | SENP7 block | SENP8 block-2 | SENP1 FRET inh | SENP8 confirm | SENP6 conf | SENP7 conf | Casp3 select | Luc interf
CSc1ccc(C(=O)/C=C/c2ccc(N)cc2)cc1 | 20.3 | 70.6* | 28.2 | 55.8* | 11.2 | -0.9 | 82.9* | 64.9* | 87.4* | 40.2 | 88.3*
O=[N+]([O-])c1ccc2c(c1)-c1ccccc1C2=NO | x | x | x | x | 17.9 | 4.5 | x | x | x | x | x
N#C/C(=C\C1=C(N2CCOCC2)C(=C\c2ccc(Cl)cc2)/CC1)C(=O)Nc1ccccc1F | 24.8 | x | x | x | 24.1 | -6.3 | x | x | x | x | x
CCN(CC(=O)Nc1c(F)cccc1F)C(=O)c1ccc(OCc2c(C)noc2C)cc1 | x | -17.1 | -18.3 | -6.6 | 5.1 | 1.7 | x | x | x | x | x
Cc1ccc(NC(=O)c2cccc3cccnc23)cc1 | 6.7 | 53.7* | 29.6 | 27.9 | 16.3 | -0.5 | 50.2* | 44.6 | 72.2* | 31.8 | 30.1
O=C(O)c1ccc(NC(=O)c2cc3ccccc3o2)cc1 | 1.3 | 35.0 | 7.7 | 9.7 | 3.5 | 0.5 | x | x | x | x | x
Brc1ccc(/C=N/Nc2ccccn2)cc1 | 4.5 | 1.4 | 32.8 | 64.6* | 24.4 | 0.8 | -3.8 | 42.6 | 85.9* | 39.8 | 0.6
O=C(Nc1cccc(Cl)c1)Nc1ccccc1C(=O)O | 75.5* | 99.3* | 96.6* | 99.9* | -217.3 | 4.5 | 98.3* | 101.0* | 104.0* | 99.3* | 99.6*
C/C(=N\NC(=O)c1cc2ccccc2cc1O)c1ccc(C)o1 | 22.1 | 84.1* | 67.7* | 63.2* | -229.1 | 23.0 | 79.5* | 78.1* | 94.6* | 90.0* | 46.7
COc1ccc(C(=O)Nc2ccc3ccccc3n2)cc1OC | -4.9 | 11.9 | -7.0 | 1.1 | -43.2 | 0.6 | x | x | x | x | x
Cc1c(C(=O)N/N=C/c2ccccn2)nnn1-c1nonc1N | 2.9 | -8.7 | -13.4 | -17.2 | -4.7 | -3.2 | x | x | x | x | x
CC(C)[C@H](NC(=O)[C@H]1N2C(=O)c3ccccc3C2SC1(C)C)C(=O)NCc1ccco1 (stereo partly drawn) | 1.9 | 7.0 | 7.6 | -0.1 | 3.6 | 0.4 | x | x | x | x | x
CCN1CCN(C(=O)CSc2cc(=O)n(C)c3ccccc23)CC1 | 4.9 | -14.6 | -1.2 | 89.8* | -12.9 | -0.7 | 8.2 | 4.9 | 4.1 | 0.2 | 1.4
Clc1c(-c2ccccc2)nnn1-c1ccccc1 | -14.9 | 90.6* | 76.2* | 76.9* | 15.7 | 0.0 | 74.5* | 81.3* | 95.6* | 75.4* | 75.9*
Cc1cccc(NC(=O)COc2ccc3c(c2)CCC3)n1 | x | 60.7* | 29.1 | 51.2* | 12.1 | -0.4 | 56.5* | 56.1* | 83.5* | 59.7* | 46.0
CSc1ncccc1C(=O)OCC(=O)c1cc(C)n(CC2CCCO2)c1C (stereo not drawn) | 4.2 | 87.7* | 83.1* | 78.3* | 16.3 | 0.3 | 91.6* | 91.6* | 99.2* | 93.1* | 32.0
COc1cc(S(=O)(=O)NCC2(N3CCCCC3)CCCCC2)ccc1NC(C)=O | x | 1.0 | -9.0 | -8.3 | 2.7 | -0.2 | x | x | x | x | x
Cc1occc1C(=O)N/N=C/C(Br)=C\c1ccccc1 | 14.4 | 91.7* | 90.9* | 95.6* | 13.6 | 1.2 | 90.7* | 94.9* | 101.1* | 89.7* | 60.6*
CCOc1ccc(C2(C)NC(=O)N(CCN(C)C)C2=O)cc1 (stereo not drawn) | -0.9 | 1.1 | 8.6 | -0.6 | -0.8 | 2.1 | x | x | x | x | x
Cn1c(SCC(=O)Nc2ccc3c(c2)OCO3)nnc1C(F)(F)F | x | 2.0 | 1.1 | 6.8 | 10.3 | -0.7 | x | x | x | x | x
Cc1ccccc1OC1(C)CCN(Cc2ccc(-c3ccccn3)cc2)C1 (stereo not drawn) | x | x | x | x | 17.8 | 4.0 | x | x | x | x | x

Assay outcomes from PubChem.
